Nine compounds from ChEMBL document CHEMBL1133591, “Potent derivatives of glucagon-like peptide-1 with pharmacokinetic properties suitable for once daily administration” (J Med Chem, 2000) can be followed below.

Data set [1] in a line: Plasma half life was determined in pigs. It is filed as ADME, organism-based, Sus scrofa. Particulars: pig. The method, boiled down:
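Landrace × Duroc × Yorkshire pigs, 25–50 kg, two per compound; single sc dose, 0.5 nmol/kg for analogues, 15 nmol/kg for GLP-1. Jugular catheter blood at 0–72 h, extra early samples for GLP-1; EDTA/aprotinin/bacitracin-stabilized plasma. Unextracted plasma assayed by N-terminal-specific GLP-1 radioimmunoassay against spiked pig-plasma calibrators; half-life calculated per pig, reported as mean ± SD.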

Data set [2] deals with Glucagon-like peptide 1 receptor (Homo sapiens, UniProt P43220). Put plainly: Potency measured using recombinant human GLP-1 receptor expressed in Baby Hamster Kidney (BHK)cells. It is filed as cell-based.

Numbered stars: 1 amine (or outer) side, 2 acyl side, 3 side chain; on linkers, the order of the positions; unused ones are H or OH. Square brackets hold non-standard residues; d marks the D form. Side chains are listed from the residue outwards. Peptide text beside a SMILES is read from it. * marks the point of attachment. ξ: configuration not given here. X2 = CCCCCCCCCCCCCC(CCCCC(=O)*)C(=O)O; ξγGlu = O=C(O)C(CCC(=O)[*:2])N[*:1]; Stearoyl = CCCCCCCCCCCCCCCCCC(=O)*; Palmitoyl = CCCCCCCCCCCCCCCC(=O)*; ξK = NCCCCC(N)C(=O)O

Chain of Glucagon-like peptide 1 receptor (P43220 whole entry): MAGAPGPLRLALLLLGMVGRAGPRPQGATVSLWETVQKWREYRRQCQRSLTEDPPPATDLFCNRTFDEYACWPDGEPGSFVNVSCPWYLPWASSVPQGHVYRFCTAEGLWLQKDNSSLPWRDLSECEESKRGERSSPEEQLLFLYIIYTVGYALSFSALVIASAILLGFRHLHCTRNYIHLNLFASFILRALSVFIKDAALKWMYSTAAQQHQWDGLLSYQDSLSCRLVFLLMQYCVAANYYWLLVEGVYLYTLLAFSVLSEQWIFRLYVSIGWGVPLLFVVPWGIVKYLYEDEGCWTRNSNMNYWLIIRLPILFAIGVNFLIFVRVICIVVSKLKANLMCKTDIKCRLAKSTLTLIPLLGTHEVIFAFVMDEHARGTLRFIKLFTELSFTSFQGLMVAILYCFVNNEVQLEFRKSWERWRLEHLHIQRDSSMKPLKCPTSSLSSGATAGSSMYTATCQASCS

What is called half-life is the time in which the quantity being followed falls by half. Lower therefore signals fast loss. `CCCCCCCCCCCCCCCC(=O)NCCCC(=O)NCCCC[C@H](NC(=O)[C@H](C)NC(=O)[C@H](C)NC(=O)[C@H](CCC(N)=O)NC(=O)CNC(=O)[C@H](CCC(=O)O)NC(=O)[C@H](CC(C)C)NC(=O)[C@H](Cc1ccc(O)cc1)NC(=O)[C@H](CO)NC(=O)[C@H](CO)NC(=O)[C@@H](NC(=O)[C@H](CC(=O)O)NC(=O)[C@H](CO)NC(=O)[C@@H](NC(=O)[C@H](Cc1ccccc1)NC(=O)[C@@H](NC(=O)CNC(=O)[C@H](CCC(=O)O)NC(=O)[C@H](C)NC(=O)[C@@H](N)Cc1c[nH]cn1)[C@@H](C)O)[C@@H](C)O)C(C)C)C(=O)N[C@@H](CCC(=O)O)C(=O)N[C@@H](Cc1ccccc1)C(=O)N[C@H](C(=O)N[C@@H](C)C(=O)N[C@@H](Cc1c[nH]c2ccccc12)C(=O)N[C@@H](CC(C)C)C(=O)N[C@H](C(=O)N[C@@H](CCCN=C(N)N)C(=O)NCC(=O)N[C@@H](CCCN=C(N)N)C(=O)NCC(=O)O)C(C)C)[C@@H](C)CC` gave a half-life in data set [1] of 31 h.
Same read-out and setting: the value for `CCCCCCCCCCCC(=O)NC(CCC(=O)NCCCC[C@H](NC(=O)[C@H](C)NC(=O)[C@H](C)NC(=O)[C@H](CCC(N)=O)NC(=O)CNC(=O)[C@H](CCC(=O)O)NC(=O)[C@H](CC(C)C)NC(=O)[C@H](Cc1ccc(O)cc1)NC(=O)[C@H](CO)NC(=O)[C@H](CO)NC(=O)[C@@H](NC(=O)[C@H](CC(=O)O)NC(=O)[C@H](CO)NC(=O)[C@@H](NC(=O)[C@H](Cc1ccccc1)NC(=O)[C@@H](NC(=O)CNC(=O)[C@H](CCC(=O)O)NC(=O)[C@H](C)NC(=O)[C@@H](N)Cc1c[nH]cn1)[C@@H](C)O)[C@@H](C)O)C(C)C)C(=O)N[C@@H](CCC(=O)O)C(=O)N[C@@H](Cc1ccccc1)C(=O)N[C@H](C(=O)N[C@@H](C)C(=O)N[C@@H](Cc1c[nH]c2ccccc12)C(=O)N[C@@H](CC(C)C)C(=O)N[C@H](C(=O)N[C@@H](CCCN=C(N)N)C(=O)NCC(=O)N[C@@H](CCCN=C(N)N)C(=O)NCC(=O)O)C(C)C)[C@@H](C)CC)C(=O)O` (some centres undefined) was 15 h.
Still for that read-out and setting: with `CCCCCCCCCCCCCCCC(=O)NCCC(=O)NCCCC[C@H](NC(=O)[C@H](C)NC(=O)[C@H](C)NC(=O)[C@H](CCC(N)=O)NC(=O)CNC(=O)[C@H](CCC(=O)O)NC(=O)[C@H](CC(C)C)NC(=O)[C@H](Cc1ccc(O)cc1)NC(=O)[C@H](CO)NC(=O)[C@H](CO)NC(=O)[C@@H](NC(=O)[C@H](CC(=O)O)NC(=O)[C@H](CO)NC(=O)[C@@H](NC(=O)[C@H](Cc1ccccc1)NC(=O)[C@@H](NC(=O)CNC(=O)[C@H](CCC(=O)O)NC(=O)[C@H](C)NC(=O)[C@@H](N)Cc1c[nH]cn1)[C@@H](C)O)[C@@H](C)O)C(C)C)C(=O)N[C@@H](CCC(=O)O)C(=O)N[C@@H](Cc1ccccc1)C(=O)N[C@H](C(=O)N[C@@H](C)C(=O)N[C@@H](Cc1c[nH]c2ccccc12)C(=O)N[C@@H](CC(C)C)C(=O)N[C@H](C(=O)N[C@@H](CCCN=C(N)N)C(=O)NCC(=O)N[C@@H](CCCN=C(N)N)C(=O)NCC(=O)O)C(C)C)[C@@H](C)CC` the figure was 8.8 h; with `CCCCCCCCCCCCCCCC(=O)N[C@@H](CCC(=O)NCCCC[C@H](NC(=O)[C@H](C)NC(=O)[C@H](C)NC(=O)[C@H](CCC(N)=O)NC(=O)CNC(=O)[C@H](CCC(=O)O)NC(=O)[C@H](CC(C)C)NC(=O)[C@H](Cc1ccc(O)cc1)NC(=O)[C@H](CO)NC(=O)[C@H](CO)NC(=O)[C@@H](NC(=O)[C@H](CC(=O)O)NC(=O)[C@H](CO)NC(=O)[C@@H](NC(=O)[C@H](Cc1ccccc1)NC(=O)[C@@H](NC(=O)CNC(=O)[C@H](CCC(=O)O)NC(=O)[C@H](C)NC(=O)[C@@H](N)Cc1cnc[nH]1)[C@@H](C)O)[C@@H](C)O)C(C)C)C(=O)N[C@@H](CCC(=O)O)C(=O)N[C@@H](Cc1ccccc1)C(=O)N[C@H](C(=O)N[C@@H](C)C(=O)N[C@@H](Cc1c[nH]c2ccccc12)C(=O)N[C@@H](CC(C)C)C(=O)N[C@H](C(=O)N[C@@H](CCCNC(=N)N)C(=O)NCC(=O)N[C@@H](CCCNC(=N)N)C(=O)NCC(=O)O)C(C)C)[C@@H](C)CC)C(=O)O`, 14 h.
By EC50 is commonly meant the concentration needed to bring the measured effect to its halfway point. As for `CCCCCCCCCCCCCC(CCCCC(=O)NCCCC[C@H](NC(=O)CNC(=O)[C@H](CCCN=C(N)N)NC(=O)[C@@H](NC(=O)[C@H](CC(C)C)NC(=O)[C@H](Cc1c[nH]c2ccccc12)NC(=O)[C@H](C)NC(=O)[C@@H](NC(=O)[C@H](Cc1ccccc1)NC(=O)[C@H](CCC(=O)O)NC(=O)[C@H](CCCN=C(N)N)NC(=O)[C@H](C)NC(=O)[C@H](C)NC(=O)[C@H](CCC(N)=O)NC(=O)CNC(=O)[C@H](CCC(=O)O)NC(=O)[C@H](CC(C)C)NC(=O)[C@H](Cc1ccc(O)cc1)NC(=O)[C@H](CO)NC(=O)[C@H](CO)NC(=O)[C@@H](NC(=O)[C@H](CC(=O)O)NC(=O)[C@H](CO)NC(=O)[C@@H](NC(=O)[C@H](Cc1ccccc1)NC(=O)[C@@H](NC(=O)CNC(=O)[C@H](CCC(=O)O)NC(=O)[C@H](C)NC(=O)[C@@H](N)Cc1c[nH]cn1)[C@@H](C)O)[C@@H](C)O)C(C)C)[C@@H](C)CC)C(C)C)C(=O)NCC(=O)O)C(=O)O` (some centres undefined) (H-HAEGTFTSDVSSYLEGQAAREFIAWLVRGK(X2)G-OH), in data set [2], the EC50 is 0.21 nM.
Same read-out and setting: the value for `CCCCCCCCCCCCCCCCCC(=O)NC(CCC(=O)NCCCC[C@H](NC(=O)CNC(=O)[C@H](CCCN=C(N)N)NC(=O)[C@@H](NC(=O)[C@H](CC(C)C)NC(=O)[C@H](Cc1c[nH]c2ccccc12)NC(=O)[C@H](C)NC(=O)[C@@H](NC(=O)[C@H](Cc1ccccc1)NC(=O)[C@H](CCC(=O)O)NC(=O)[C@H](CCCN=C(N)N)NC(=O)[C@H](C)NC(=O)[C@H](C)NC(=O)[C@H](CCC(N)=O)NC(=O)CNC(=O)[C@H](CCC(=O)O)NC(=O)[C@H](CC(C)C)NC(=O)[C@H](Cc1ccc(O)cc1)NC(=O)[C@H](CO)NC(=O)[C@H](CO)NC(=O)[C@@H](NC(=O)[C@H](CC(=O)O)NC(=O)[C@H](CO)NC(=O)[C@@H](NC(=O)[C@H](Cc1ccccc1)NC(=O)[C@@H](NC(=O)CNC(=O)[C@H](CCC(=O)O)NC(=O)[C@H](C)NC(=O)[C@@H](N)Cc1c[nH]cn1)[C@@H](C)O)[C@@H](C)O)C(C)C)[C@@H](C)CC)C(C)C)C(=O)NCC(=O)O)C(=O)O` (some centres undefined) (H-HAEGTFTSDVSSYLEGQAAREFIAWLVRGK([ξγGlu-Stearoyl])G-OH) was 0.116 nM.
The same measure, in the same setting: the value for `CCCCCCCCCCCCCCCC(=O)NC(CCC(=O)NCCCC[C@H](NC(=O)[C@H](CCCN=C(N)N)NC(=O)[C@H](C)NC(=O)[C@H](C)NC(=O)[C@H](CCC(N)=O)NC(=O)CNC(=O)[C@H](CCC(=O)O)NC(=O)[C@H](CC(C)C)NC(=O)[C@H](Cc1ccc(O)cc1)NC(=O)[C@H](CO)NC(=O)[C@H](CO)NC(=O)[C@@H](NC(=O)[C@H](CC(=O)O)NC(=O)[C@H](CO)NC(=O)[C@@H](NC(=O)[C@H](Cc1ccccc1)NC(=O)[C@@H](NC(=O)CNC(=O)[C@H](CCC(=O)O)NC(=O)[C@H](C)NC(=O)[C@@H](N)Cc1c[nH]cn1)[C@@H](C)O)[C@@H](C)O)C(C)C)C(=O)N[C@@H](Cc1ccccc1)C(=O)N[C@H](C(=O)N[C@@H](C)C(=O)N[C@@H](Cc1c[nH]c2ccccc12)C(=O)N[C@@H](CC(C)C)C(=O)N[C@H](C(=O)N[C@@H](CCCN=C(N)N)C(=O)NCC(=O)N[C@@H](CCCN=C(N)N)C(=O)NCC(=O)O)C(C)C)[C@@H](C)CC)C(=O)O` (some centres undefined) (H-HAEGTFTSDVSSYLEGQAARK([ξγGlu-Palmitoyl])FIAWLVRGRG-OH) was 0.0363 nM; that for `CCCCCCCCCCCCCCCCCC(=O)NC(CCC(=O)NCCCCC(NC(=O)[C@H](CCC(=O)O)NC(=O)[C@H](CCCN=C(N)N)NC(=O)CNC(=O)[C@H](CCCN=C(N)N)NC(=O)[C@@H](NC(=O)[C@H](CC(C)C)NC(=O)[C@H](Cc1c[nH]c2ccccc12)NC(=O)[C@H](C)NC(=O)[C@@H](NC(=O)[C@H](Cc1ccccc1)NC(=O)[C@H](CCC(=O)O)NC(=O)[C@H](CCCN=C(N)N)NC(=O)[C@H](C)NC(=O)[C@H](C)NC(=O)[C@H](CCC(N)=O)NC(=O)CNC(=O)[C@H](CCC(=O)O)NC(=O)[C@H](CC(C)C)NC(=O)[C@H](Cc1ccc(O)cc1)NC(=O)[C@H](CO)NC(=O)[C@H](CO)NC(=O)[C@@H](NC(=O)[C@H](CC(=O)O)NC(=O)[C@H](CO)NC(=O)[C@@H](NC(=O)[C@H](Cc1ccccc1)NC(=O)[C@@H](NC(=O)CNC(=O)[C@H](CCC(=O)O)NC(=O)CNC(=O)[C@@H](N)Cc1c[nH]cn1)[C@@H](C)O)[C@@H](C)O)C(C)C)[C@@H](C)CC)C(C)C)C(=O)O)C(=O)O` (some centres undefined) (H-HGEGTFTSDVSSYLEGQAAREFIAWLVRGRE[ξK]([ξγGlu-Stearoyl])-OH) was 0.213 nM; that for `CCCCCCCCCCCCCCCC(=O)NC(CCC(=O)NCCCCC(NC(=O)CNC(=O)[C@H](CCCN=C(N)N)NC(=O)CNC(=O)[C@H](CCCN=C(N)N)NC(=O)[C@@H](NC(=O)[C@H](CC(C)C)NC(=O)[C@H](Cc1c[nH]c2ccccc12)NC(=O)[C@H](C)NC(=O)[C@@H](NC(=O)[C@H](Cc1ccccc1)NC(=O)[C@H](CCC(=O)O)NC(=O)[C@H](CCCN=C(N)N)NC(=O)[C@H](C)NC(=O)[C@H](C)NC(=O)[C@H](CCC(N)=O)NC(=O)CNC(=O)[C@H](CCC(=O)O)NC(=O)[C@H](CC(C)C)NC(=O)[C@H](Cc1ccc(O)cc1)NC(=O)[C@H](CO)NC(=O)[C@H](CO)NC(=O)[C@@H](NC(=O)[C@H](CC(=O)O)NC(=O)[C@H](CO)NC(=O)[C@@H](NC(=O)[C@H](Cc1ccccc1)NC(=O)[C@@H](NC(=O)CNC(=O)[C@H](CCC(=O)O)NC(=O)CNC(=O)[C@@H](N)Cc1c[nH]cn1)[C@@H](C)O)[C@@H](C)O)C(C)C)[C@@H](C)CC)C(C)C)C(=O)O)C(=O)O` (some centres undefined) (H-HGEGTFTSDVSSYLEGQAAREFIAWLVRGRG[ξK]([ξγGlu-Palmitoyl])-OH) was 0.328 nM.
